Data taken from ChEMBL document CHEMBL4321820, “Identification and Optimization of Mechanism-Based Fluoroallylamine Inhibitors of Lysyl Oxidase-like 2/3” (J Med Chem, 2019).
pIC50: −log10 of the molar value. Calls of active or inactive are those of the source. The calls are words filed in the database; no cut-off is given here.

Columns and labels:
Mus musculus [1] = test: Antifibrotic activity in CCl4-induced BALB/c mouse model of liver fibrosis assessed as reduction in liver fibrosis area at 5 mg/kg, po administered once daily at week 4 to 6 by picro-sirius red staining based microscopy; type: functional, organism-based
Outline: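 Female BALB/c mice given CCl4 i.p. (1 mL/kg of 25% CCl4 in olive oil) twice weekly for 6 weeks; sacrificed 48 h after last dose. Test articles oral, once daily: prophylactic weeks 1-6 or therapeutic weeks 4-6; imatinib control 50 mg/kg daily weeks 1-6. One formalin-fixed liver lobe stained for Picro Sirius Red and α-SMA; fibrotic area as % of total liver area; mean ± SEM, one-way ANOVA with Dunnett's test.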

Mus musculus [2] = test: Effect on plasma ALT level in CCl4-induced BALB/c mouse model of liver fibrosis at 15 mg/kg, po administered once daily for 6 weeks; type: ADME, organism-based; conditions: in vivo, 1008 h
Outline: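 CCl4 liver fibrosis in female BALB/c mice: CCl4 i.p. (1 mL/kg 25% in olive oil) twice weekly for 6 weeks, sacrifice 48 h after final injection. Oral once-daily dosing weeks 1-6 or weeks 4-6; imatinib 50 mg/kg daily weeks 1-6. ALT and AST measured in plasma.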

Protein-lysine 6-oxidase = target: T1, Protein-lysine 6-oxidase (Homo sapiens, UniProt P28300); test: Inhibition of LOX in human IMR90 cells using putrescine as substrate preincubated with enzyme for 30 mins followed by substrate addition and measured every 2.5 mins for 30 mins by Amplex-Red oxidation assay; type: cell-based
T1 sequence (P28300 whole entry): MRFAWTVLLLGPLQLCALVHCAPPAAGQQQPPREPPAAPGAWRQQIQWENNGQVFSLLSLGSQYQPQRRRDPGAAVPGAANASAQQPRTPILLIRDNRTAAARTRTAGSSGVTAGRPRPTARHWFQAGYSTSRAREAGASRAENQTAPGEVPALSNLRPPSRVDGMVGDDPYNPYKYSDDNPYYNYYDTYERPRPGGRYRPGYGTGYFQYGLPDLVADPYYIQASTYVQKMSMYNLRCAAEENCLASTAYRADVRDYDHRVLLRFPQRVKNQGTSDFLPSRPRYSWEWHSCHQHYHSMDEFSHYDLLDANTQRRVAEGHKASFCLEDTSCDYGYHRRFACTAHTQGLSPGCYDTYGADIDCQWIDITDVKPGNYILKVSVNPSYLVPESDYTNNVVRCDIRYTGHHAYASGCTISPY
Outline: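 IMR90 fibroblasts grown in MEM/10% FBS to 80% confluence, then 48-72 h in phenol-red-free 0.1% FBS medium. Conditioned medium concentrated 40-fold (10 kDa). LOX and LOXL2 separated on a 50 kDa filter in 6 M urea/borate, then diluted back to 1.2 M urea. Preincubated 30 min at 37 °C with compound; Amplex Red/HRP/putrescine readout every 2.5 min over 30 min.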

`CCOC(=O)c1ccc2c(c1)c(-c1cccc(S(=O)(=O)N(C)C)c1)c(C)n2C/C(F)=C/CN.Cl` was tested, and the inhibition (Mus musculus [1]) was “Active” and the Activity (Mus musculus [2]) was “Non-Toxic”.
In the case of `Cc1c(-c2cccc(S(=O)(=O)N(C)C)c2)c2cc(C(=O)O)ccc2n1C/C(F)=C/CN.Cl`, the pIC50 (Protein-lysine 6-oxidase) was 5.90.
